5-HT1A blocker = 5-HT1a (human) receptor antagonism | P08908 | CHO 5-HT1a Ga15 NFAT-bla reporter, antagonist mode | inhibition, % at 10 µM | 62,000 tested, 0.68% active | AID 612;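 active means inhibition above the mean of all tested compounds plus 3 SD, cut at about 43% in these data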;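 further: receptor stimulated by 5-CT agonist at 100 nM near EC80; beta-lactamase reporter measured by ratiometric fluorescence of a cleavable substrate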
S1P3 agonist = activates the human S1P3 receptor; S1P3 NFAT-BLA reporter cells, agonism, FRET ratio; relative to 1 µM S1P, basal subtracted; Q99500; activation, % at 4.5 µM; 60,000 tested, 0.1% active;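 active means activation above the screen-wide mean plus 3 SD, cut at about 4.5% in these data, passing the limit was not always enough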
Target sequence (Q99500 whole entry, looked up): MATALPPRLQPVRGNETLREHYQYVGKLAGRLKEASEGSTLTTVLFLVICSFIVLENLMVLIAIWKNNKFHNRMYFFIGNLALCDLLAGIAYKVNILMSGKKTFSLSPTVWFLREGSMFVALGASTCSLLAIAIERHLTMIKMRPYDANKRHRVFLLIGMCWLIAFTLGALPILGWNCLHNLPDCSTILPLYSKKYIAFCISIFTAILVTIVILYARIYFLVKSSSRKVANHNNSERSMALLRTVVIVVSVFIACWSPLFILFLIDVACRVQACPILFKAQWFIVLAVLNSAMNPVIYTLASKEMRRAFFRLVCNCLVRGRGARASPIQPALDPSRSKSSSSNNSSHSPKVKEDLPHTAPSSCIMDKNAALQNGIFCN
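Benchmarks: high control 1 µM S1P / System: stable CHO line with human S1P3, Gα16, NFAT-BLA reporter / Dosing: single compound concentration, 4.5 µM final / Timing: 4 h compound at 37 °C, 2 h substrate at RT / Measured by: FRET β-lactamase substrate fluorescence, excitation 405 nm, 460/535 nm emission ratio, background-subtracted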
5HT1a ag = activates the human 5-HT1a serotonin receptor. AID 567. 65,000 tested, 0.56% active. CHO 5-HT1a Ga15 NFAT-bla reporter, FRET ratio; 0% basal, 100% maximal reference agonist. P08908. activation, % at 10 µM;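 active means activation above the screen-wide mean activation plus 3 SD, cut at about 19% in these data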;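 further: 0% = DMSO wells and 100% = 5-CT at EC100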
HTR1E agonist = 5-HT1E (human) receptor agonism. P28566. CHO 5-HT1E Ga15 NFAT-bla reporter, FRET; 0% DMSO wells, 100% control agonist wells. activation, % at 6 µM. AID 574. 65,000 tested, 0.69% active;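 active means activation above a set limit, the screen-wide mean activation plus 3 SD, cut at about 8.5% in these data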;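 further: 100% = positive control agonist at 1 µM giving full maximal response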
5HT1E antag = antagonists of human 5-HT1E serotonin receptor. P28566. CHO 5-HT1E Ga15 NFAT-bla reporter, FRET, antagonist. inhibition, % at 6 µM. 65,000 tested, 0.99% active. AID 571;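 active means inhibition above a set limit, the mean inhibition across every tested compound plus 3 SD, cut at about 29% in these data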;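 further: signal is the 460 over 535 nm emission ratio of beta-lactamase substrate; 0% = agonist plus DMSO wells and 100% = wells without agonist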
S1P1 ag pot = activates or potentiates agonism at human S1P1 receptor. 56,000 tested, 0.57% active. P21453. activation, % at 9.5 µM. S1P1 CRE-bla cells, forskolin, beta-lactamase FRET, potentiator mode; S1P1 agonist co-added at EC20, 2 nM; 100% = saturating reference agonist, 0% = basal;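 active means activation above a cutoff set at the mean activation of all tested compounds plus 3 SD, cut at about 54% in these data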;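 further: forskolin at 4 µM as EC80 and the EC20 agonist is SEW2871; 100% = SEW2871 at its EC100 plus forskolin at EC80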
Active calls of the source: *. The list is not random: actives were taken first. Their share in the collection is about 3%.

How did O=c1c2ccccc2c2ccccc2c(=O)n1CC1CCCO1 (centres undefined) do in these assays?
5-HT1A blocker: -6; S1P3 agonist: -1; 5HT1a ag: -3; HTR1E agonist: 0; 5HT1E antag: 35*; S1P1 ag pot: -4

How did O=C(Nc1c(F)cc(F)cc1Br)c1cc(-c2ccc(O)cc2)on1 do in these assays?
5-HT1A blocker: 16; S1P3 agonist: 0; 5HT1a ag: 3; HTR1E agonist: 2; 5HT1E antag: -11; S1P1 ag pot: 99*

Results for Cc1cccc(N2CCN(c3nc4ccc(Cl)cc4n4cnnc34)CC2)c1C ?
5-HT1A blocker: -15; S1P3 agonist: 1; 5HT1a ag: 1; HTR1E agonist: 2; 5HT1E antag: -19; S1P1 ag pot: -22

Results for COc1ccc(Cc2nnn(CC(=O)O)n2)cc1 ?
5-HT1A blocker: -10; S1P3 agonist: 0; 5HT1a ag: -3; HTR1E agonist: 2; 5HT1E antag: -7; S1P1 ag pot: -45

What do the screens show for `c1ccc(Cn2nnnc2C(c2cccs2)N2CCc3ccccc3C2)cc1` (centres undefined)?
5-HT1A blocker: 52*; S1P3 agonist: -1; 5HT1a ag: 0; HTR1E agonist: -1; 5HT1E antag: 13; S1P1 ag pot: 40

What do the screens show for `COCCCNC(=O)c1c(N)n(/N=C/c2cccnc2)c2nc3ccccc3nc12`?
S1P3 agonist: -2; 5HT1a ag: 7; HTR1E agonist: 0; 5HT1E antag: -1; S1P1 ag pot: -16

Results for O=C(CN1CCN(Cc2ccc(Cl)cc2)C1=O)NCCN1CCCC1 ?
5-HT1A blocker: -4; S1P3 agonist: 0; 5HT1a ag: 2; HTR1E agonist: 1; 5HT1E antag: 17; S1P1 ag pot: 4

How did COc1ccc(NC(C)=O)c2nc(C)c(C)nc12 do in these assays?
5-HT1A blocker: 5; S1P3 agonist: -1; 5HT1a ag: 0; HTR1E agonist: 0; 5HT1E antag: 30*; S1P1 ag pot: -6

What do the screens show for `CCC(c1nnnn1Cc1ccc2c(c1)OCO2)N1CCN(c2ccccc2)CC1` (centres undefined)?
5-HT1A blocker: 39; S1P3 agonist: 0; 5HT1a ag: 0; HTR1E agonist: -2; 5HT1E antag: 14; S1P1 ag pot: 8

What do the screens show for `CCN(CC)CCOC(=O)c1cccc(Cl)c1`?
5-HT1A blocker: 17; S1P3 agonist: -2; 5HT1a ag: -4; HTR1E agonist: 2; 5HT1E antag: 6; S1P1 ag pot: -5

Results for CC1C(=NO)C(C)C(c2ccc(N(C)C)cc2)NC1c1ccc(N(C)C)cc1 (centres undefined) ?
5-HT1A blocker: 14; S1P3 agonist: -1; 5HT1a ag: 0; HTR1E agonist: -2; 5HT1E antag: -6; S1P1 ag pot: -14

Results for O=C(NCCCN1CCCC1)c1cccc(N2CCCC2=O)c1 ?
5-HT1A blocker: 7; 5HT1a ag: -2; HTR1E agonist: -1; 5HT1E antag: 0

How did CCOc1ccc(N2C(=O)CC(N3CC(C)OC(C)C3)C2=O)cc1 (centres undefined) do in these assays?
5-HT1A blocker: -10; S1P3 agonist: -1; 5HT1a ag: 2; HTR1E agonist: 1; 5HT1E antag: -8

What do the screens show for `COC(=O)c1ccc(NC(=O)CCn2cccc2)cc1`?
5-HT1A blocker: 4; S1P3 agonist: -1; 5HT1a ag: -2; HTR1E agonist: 9.6*; 5HT1E antag: -6; S1P1 ag pot: -7

Results for Cn1nc(CC(=O)Nc2ccc3c(c2)OCCO3)c2ccccc2c1=O ?
5-HT1A blocker: 14; S1P3 agonist: -1; 5HT1a ag: -1; HTR1E agonist: -1; 5HT1E antag: 2; S1P1 ag pot: 92*

What do the screens show for `Nc1ccc2c(C(F)(F)F)cc(=O)oc2c1`?
5-HT1A blocker: 8; S1P3 agonist: 1; 5HT1a ag: 6; HTR1E agonist: 2; 5HT1E antag: 42*; S1P1 ag pot: 20

What do the screens show for `O=C(CC1c2ccccc2Oc2ccccc21)N1CCN(c2ccccn2)CC1`?
5-HT1A blocker: 3; S1P3 agonist: 1; 5HT1a ag: 19; HTR1E agonist: -1; 5HT1E antag: -5; S1P1 ag pot: 5

What do the screens show for `CN(C)CCCN1c2ccccc2Sc2ccccc21`?
S1P3 agonist: -1; 5HT1a ag: -1; HTR1E agonist: 4; 5HT1E antag: -9; S1P1 ag pot: 4

How did Cc1[nH]nc2c1C1(CCC3(CC1)OCCO3)C(C#N)=C(N)O2 do in these assays?
5-HT1A blocker: -2; S1P3 agonist: 0; 5HT1a ag: -2; HTR1E agonist: 0; 5HT1E antag: -1

Results for CCOc1nc(-c2ccccc2)ccc1-c1noc(-c2ccncc2)n1 ?
5-HT1A blocker: -2; S1P3 agonist: 0; 5HT1a ag: -2; HTR1E agonist: -1; 5HT1E antag: -6; S1P1 ag pot: 13

Results for Nc1nonc1-c1nc2ccccc2n1Cc1ccccc1 ?
5-HT1A blocker: 56*; S1P3 agonist: -1; 5HT1a ag: -1; HTR1E agonist: 0; 5HT1E antag: 14

What do the screens show for `CCOC(=O)C(C)c1nn(C)c(=O)c2ccccc12` (centres undefined)?
5-HT1A blocker: 1; S1P3 agonist: -1; 5HT1a ag: 0; HTR1E agonist: 0; 5HT1E antag: 4

What do the screens show for `Cc1ccc(C(c2nnnn2C(C)(C)C)N(Cc2ccco2)Cc2cccs2)cc1` (centres undefined)?
5-HT1A blocker: 51*; S1P3 agonist: -2; 5HT1a ag: -2; HTR1E agonist: 0; 5HT1E antag: 0; S1P1 ag pot: -14

Results for CCOC(=O)c1ccccc1NC(=O)CN(c1ccccc1)S(=O)(=O)N(C)C ?
5-HT1A blocker: 14; S1P3 agonist: 1; 5HT1a ag: 3; HTR1E agonist: 0; 5HT1E antag: 1

How did OCCN1CCN(CCCN2c3ccccc3Sc3ccc(Cl)cc32)CC1 do in these assays?
S1P3 agonist: -3; 5HT1a ag: -4; HTR1E agonist: 0; 5HT1E antag: 0; S1P1 ag pot: -12

How did O=C(Nc1cccc(-c2cn3ccsc3n2)c1)c1ccccc1 do in these assays?
5-HT1A blocker: 2; S1P3 agonist: 0; 5HT1a ag: -1; HTR1E agonist: 83*; 5HT1E antag: 4; S1P1 ag pot: -9
